Measured values collected from several papers.
Protocols differ between the studies behind these lines.
HDAC5: Histone deacetylase 5 (HDAC5, Homo sapiens, UniProt Q9UQL6)
SLC6A3: Sodium-dependent dopamine transporter (SLC6A3, Homo sapiens, UniProt Q01959)
DRD3: D(3) dopamine receptor (DRD3, Homo sapiens, UniProt P35462)

SMILES	target	effect on	action	method	IC50 [µM]
O=C(NO)c1ccc(Cn2cnc3c(Nc4cccc([N+](=O)[O-])c4)ncnc32)cc1	HDAC5	enzyme activity	inhibitor	–	1.14
COc1c(Cl)cccc1Nc1c(-c2ccncc2OC[C@@H]2COCCO2)[nH]c2c1C(=O)NCC2	Discoidin domain-containing receptor 2 (DDR2, Homo sapiens, UniProt Q16832)	cell-free assay	–	TR-FRET	0.0533
NC(=O)c1nnn(Cc2cc(Cl)c(C(=O)c3ccc(Cl)cc3)c(Cl)c2)c1N	SLC6A3	transporter uptake	inhibitor	–	0.069
Cc1cc(O)c(-c2ccc([C@@H](C)CN(C)C)cc2)c2c1[nH]c(=O)c1sccc12	Cyclin-dependent kinase 12, with cyclin K (CDK12, Homo sapiens, UniProt Q9NYV4)	enzyme activity	inhibitor	–	> 1
Cc1[nH]c(C)c(S(=O)(=O)Nc2ccc(C(F)(F)F)c(Cl)c2)c1C(=O)N1CCc2ccccc21	DRD3	G protein activation	antagonist	BRET	21
COc1ccc(N(Cc2nc(-c3ccc(F)cc3)cs2)C(=O)CCCCCC(=O)NO)cc1	HDAC5	enzyme activity	inhibitor	–	> 10
CCCN(CCC)S(=O)(=O)c1ccc(C(=O)O)cc1	Taste receptor type 2 member 16 (TAS2R16, Homo sapiens, UniProt Q9NYV7)	inositol phosphate	antagonist	TR-FRET	770
Cc1[nH]c(C)c(S(=O)(=O)Nc2ccc(Cl)c(C(F)(F)F)c2)c1C(=O)N1CCC(F)(F)C1	DRD3	G protein activation	antagonist	BRET	15
CN(C)C(=O)c1cc2cnc(Nc3ccc(-c4ccc5c(=O)cc(N6CCOCC6)oc5c4)cc3)nc2n1C1CCCC1	DNA-dependent protein kinase catalytic subunit (PRKDC, Homo sapiens, UniProt P78527)	enzyme activity	inhibitor	–	0.192
CNc1nc(C#Cc2ccc(Cl)s2)nc2c1ncn2[C@H]1[C@H](O)[C@H](O)[C@]2(C(=O)OC)C[C@H]12	SLC6A3	transporter uptake	inhibitor	radiometric	0.38
Cc1[nH]c(C)c(S(=O)(=O)Nc2ccc(C(F)(F)F)c(Cl)c2)c1C(=O)N1CCCC1	DRD3	β-arrestin recruitment	antagonist	–	2.8
CN1CCN(c2nc(-c3cc4cc(Br)ccc4oc3=O)cs2)CC1	Carbonic anhydrase 12 (CA12, Homo sapiens, UniProt O43570)	enzyme activity	inhibitor	absorbance	2.82
CCc1ccc(NS(=O)(=O)c2c(C)[nH]c(C)c2C(=O)N2CCC(F)(F)C2)cc1Cl	DRD3	G protein activation	antagonist	BRET	1.6
Nc1cnccc1Nc1ccc(Cl)c(Cl)c1	DNA repair nuclease/redox regulator APEX1 (APEX1, Homo sapiens, UniProt P27695)	enzyme activity	inhibitor	–	> 100
CNc1nc(C#Cc2ccc(Cl)s2)nc2c1ncn2[C@H]1[C@H](O)[C@H](O)[C@]2(CC#N)C[C@H]12	SLC6A3	transporter uptake	inhibitor	radiometric	0.36
COc1ccc(N(Cc2csc(-c3ccc(Br)cc3)n2)C(=O)CCCCCC(=O)NO)cc1	HDAC5	enzyme activity	inhibitor	–	> 10
